In ChEMBL document CHEMBL1147862, “Studies on synthesis and pharmacological activities of 3,6-disubstituted-1,2,4-triazolo[3,4-b]-1,3,4-thiadiazoles and their dihydro analogues” (2007):

Legend:
Assay type in all cases: functional
Staphylococcus aureus [1] = assay: Antibacterial activity against Staphylococcus aureus at 20 ug/ml by agar plate diffusion technique; details: read-out: IZ
Rattus norvegicus [2] = assay: Antiinflammatory activity in Wistar Albino rat assessed as inhibition of carrageenan-induced paw oedema at 20 mg/kg after 4 hrs relative to control
Method in brief: (§1)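 Wistar albino rats, 150–200 g, six per group, dosed orally with a 20 mg/kg suspension; control gets 0.1 ml 1% gum acacia. After 30 min, 0.1 ml 1% carrageenan in saline is injected subplantar into the right hind paw. Paw volume is read by plethysmograph at 0–4 h. Inhibition = 100(1 − Vtest/Vcontrol) on mean volume increase.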

Candida albicans [3] = assay: Antifungal activity against Candida albicans at 10 ug/ml by paper disc method; details: read-out: IZ
Escherichia coli [4] = assay: Antibacterial activity against Escherichia coli at 20 ug/ml by agar plate diffusion technique; details: read-out: IZ
Pseudomonas aeruginosa [5] = assay: Antibacterial activity against Pseudomonas aeruginosa at 30 ug/ml by agar plate diffusion technique; details: read-out: IZ
Mus musculus [6] = assay: Analgesic activity in Swiss mouse assessed as increase in reaction time at 20 mg/kg, po after 30 mins by Eddy's hot plate technique
Method in brief: (§2)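 Swiss mice of either sex, 25–35 g, placed one at a time on a hot plate held at 55 °C. End point is paw licking or jumping, whichever comes first, with a 15 s cut-off to avoid paw injury. Reaction time is recorded and reported as percent increase in reaction time.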

Mus musculus [7] = assay: Analgesic activity in Swiss mouse assessed as increase in reaction time at 20 mg/kg, po after 90 mins by Eddy's hot plate technique; method in brief: as §2
Bacillus subtilis [8] = assay: Antibacterial activity against Bacillus subtilis at 10 ug/ml by agar plate diffusion technique; details: read-out: IZ
Pseudomonas aeruginosa [9] = assay: Antibacterial activity against Pseudomonas aeruginosa at 10 ug/ml by agar plate diffusion technique; details: read-out: IZ
Aspergillus niger [10] = assay: Antifungal activity against Aspergillus niger at 20 ug/ml by paper disc method; details: read-out: IZ
Bacillus subtilis [11] = assay: Antibacterial activity against Bacillus subtilis at 30 ug/ml by agar plate diffusion technique; details: read-out: IZ
Rattus norvegicus [12] = assay: Antiinflammatory activity in Wistar Albino rat assessed as inhibition of carrageenan-induced paw oedema at 20 mg/kg after 3 hrs relative to control; method in brief: as §1
Candida albicans [13] = assay: Antifungal activity against Candida albicans at 20 ug/ml by paper disc method; details: read-out: IZ
Escherichia coli [14] = assay: Antibacterial activity against Escherichia coli at 10 ug/ml by agar plate diffusion technique; details: read-out: IZ
Rattus norvegicus [15] = assay: Antiinflammatory activity in Wistar Albino rat assessed as inhibition of carrageenan-induced paw oedema at 20 mg/kg after 1 hr relative to control; method in brief: as §1
Staphylococcus aureus [16] = assay: Antibacterial activity against Staphylococcus aureus at 10 ug/ml by agar plate diffusion technique; details: read-out: IZ
Candida albicans [17] = assay: Antifungal activity against Candida albicans at 30 ug/ml by paper disc method; details: read-out: IZ
Aspergillus niger [18] = assay: Antifungal activity against Aspergillus niger at 10 ug/ml by paper disc method; details: read-out: IZ
Aspergillus niger [19] = assay: Antifungal activity against Aspergillus niger at 30 ug/ml by paper disc method; details: read-out: IZ
Mus musculus [20] = assay: Analgesic activity in Swiss mouse assessed as increase in reaction time at 20 mg/kg, po after 60 mins by Eddy's hot plate technique; method in brief: as §2
Rattus norvegicus [21] = assay: Antiinflammatory activity in Wistar Albino rat assessed as inhibition of carrageenan-induced paw oedema at 20 mg/kg after 2 hrs relative to control; method in brief: as §1
Pseudomonas aeruginosa [22] = assay: Antibacterial activity against Pseudomonas aeruginosa at 20 ug/ml by agar plate diffusion technique; details: read-out: IZ
Staphylococcus aureus [23] = assay: Antibacterial activity against Staphylococcus aureus at 30 ug/ml by agar plate diffusion technique; details: read-out: IZ
Bacillus subtilis [24] = assay: Antibacterial activity against Bacillus subtilis at 20 ug/ml by agar plate diffusion technique; details: read-out: IZ
Escherichia coli [25] = assay: Antibacterial activity against Escherichia coli at 30 ug/ml by agar plate diffusion technique; details: read-out: IZ

Compound	zone of inhibition at 20 µg/mL (Staphylococcus aureus [1])	inhibition in vivo at 20 mg/kg (Rattus norvegicus [2])	zone of inhibition at 10 µg/mL (Candida albicans [3])	zone of inhibition at 20 µg/mL (Escherichia coli [4])	zone of inhibition at 30 µg/mL (Pseudomonas aeruginosa [5])	Activity (Mus musculus [6])	Activity (Mus musculus [7])	zone of inhibition at 10 µg/mL (Bacillus subtilis [8])	zone of inhibition at 10 µg/mL (Pseudomonas aeruginosa [9])	zone of inhibition at 20 µg/mL (Aspergillus niger [10])	zone of inhibition at 30 µg/mL (Bacillus subtilis [11])	inhibition in vivo at 20 mg/kg (Rattus norvegicus [12])	zone of inhibition at 20 µg/mL (Candida albicans [13])	zone of inhibition at 10 µg/mL (Escherichia coli [14])	inhibition in vivo at 20 mg/kg (Rattus norvegicus [15])	zone of inhibition at 10 µg/mL (Staphylococcus aureus [16])	zone of inhibition at 30 µg/mL (Candida albicans [17])	zone of inhibition at 10 µg/mL (Aspergillus niger [18])	zone of inhibition at 30 µg/mL (Aspergillus niger [19])	Activity (Mus musculus [20])	further results
COc1ccc(Cl)c(-c2nnc3n2NC(c2cccn2C)S3)c1 (stereo not given)	6.1 mm	20.7%	4.3 mm	6.9 mm	11.9 mm	4.38%	19.67%	3.6 mm	3.9 mm	7.65 mm	9.33 mm	18.5%	7.4 mm	3.82 mm	14.1%	3.82 mm	12.6 mm	4.71 mm	12.9 mm	6.2%	inhibition in vivo at 20 mg/kg (Rattus norvegicus [21]): 16.8%; zone of inhibition at 20 µg/mL (Pseudomonas aeruginosa [22]): 7.1 mm; zone of inhibition at 30 µg/mL (Staphylococcus aureus [23]): 11 mm; zone of inhibition at 20 µg/mL (Bacillus subtilis [24]): 6.82 mm; zone of inhibition at 30 µg/mL (Escherichia coli [25]): 10.1 mm
COc1ccc(Cc2nnc3n2NC(c2ccc[nH]2)S3)cc1OC (stereo not given)	7.64 mm	21.5%	4.7 mm	7.18 mm	13.3 mm	7.6%	21.06%	4.32 mm	7.33 mm	9.12 mm	12 mm	17.7%	8.12 mm	4.48 mm	13.2%	4.02 mm	13.1 mm	4.68 mm	12.2 mm	12.65%	inhibition in vivo at 20 mg/kg (Rattus norvegicus [21]): 15.9%; zone of inhibition at 20 µg/mL (Pseudomonas aeruginosa [22]): 11.7 mm; zone of inhibition at 30 µg/mL (Staphylococcus aureus [23]): 10.6 mm; zone of inhibition at 20 µg/mL (Bacillus subtilis [24]): 8.32 mm; zone of inhibition at 30 µg/mL (Escherichia coli [25]): 14.2 mm
COc1ccc2[nH]cc(Cc3nn4c(-c5ccoc5C)nnc4s3)c2c1	9.1 mm	30.8%	5.62 mm	9.35 mm	14.5 mm	13.84%	31.86%	5.82 mm	5.36 mm	9.8 mm	14.2 mm	26.1%	10.8 mm	5.16 mm	16%	4.85 mm	13.5 mm	5.06 mm	13.1 mm	24.76%	inhibition in vivo at 20 mg/kg (Rattus norvegicus [21]): 20.1%; zone of inhibition at 20 µg/mL (Pseudomonas aeruginosa [22]): 9.62 mm; zone of inhibition at 30 µg/mL (Staphylococcus aureus [23]): 13.3 mm; zone of inhibition at 20 µg/mL (Bacillus subtilis [24]): 9.61 mm; zone of inhibition at 30 µg/mL (Escherichia coli [25]): 14.2 mm
COc1ccc(Cl)c(-c2nnc3sc(-c4ccnc5ccccc45)nn23)c1	13.2 mm	20.9%	6.48 mm	14.5 mm	18.7 mm	7.69%	23.84%	7.68 mm	7.82 mm	12.8 mm	18.8 mm	18.6%	13.9 mm	8.28 mm	11.1%	7.21 mm	18 mm	6.4 mm	19.1 mm	17.24%	inhibition in vivo at 20 mg/kg (Rattus norvegicus [21]): 14.3%; zone of inhibition at 20 µg/mL (Pseudomonas aeruginosa [22]): 13.3 mm; zone of inhibition at 30 µg/mL (Staphylococcus aureus [23]): 18.1 mm; zone of inhibition at 20 µg/mL (Bacillus subtilis [24]): 13.1 mm; zone of inhibition at 30 µg/mL (Escherichia coli [25]): 18.8 mm
COc1ccc(Cl)c(-c2nnc3sc(-c4cc(O)nc(O)c4)nn23)c1	8.82 mm	23.4%	4.14 mm	8 mm	13.3 mm	5.68%	26.14%	4.7 mm	4.84 mm	8.06 mm	13.8 mm	21%	7.15 mm	4.18 mm	8.35%	4.57 mm	15 mm	4.82 mm	13.6 mm	15.18%	inhibition in vivo at 20 mg/kg (Rattus norvegicus [21]): 14.2%; zone of inhibition at 20 µg/mL (Pseudomonas aeruginosa [22]): 9.06 mm; zone of inhibition at 30 µg/mL (Staphylococcus aureus [23]): 13.7 mm; zone of inhibition at 20 µg/mL (Bacillus subtilis [24]): 8.38 mm; zone of inhibition at 30 µg/mL (Escherichia coli [25]): 13.2 mm
Cc1occc1-c1nnc2n1NC(c1ccc([N+](=O)[O-])o1)S2 (stereo not given)	11.5 mm	24.9%	5.89 mm	11 mm	17.1 mm	5.34%	26.85%	6.25 mm	6.12 mm	10.4 mm	17.2 mm	22.8%	11.1 mm	5.78 mm	15.6%	6.11 mm	15.8 mm	5.48 mm	15.3 mm	15.68%	inhibition in vivo at 20 mg/kg (Rattus norvegicus [21]): 18.1%; zone of inhibition at 20 µg/mL (Pseudomonas aeruginosa [22]): 11.8 mm; zone of inhibition at 30 µg/mL (Staphylococcus aureus [23]): 17.5 mm; zone of inhibition at 20 µg/mL (Bacillus subtilis [24]): 11.5 mm; zone of inhibition at 30 µg/mL (Escherichia coli [25]): 16.9 mm
